# According to ChEMBL document CHEMBL3526139, “Clinical pharmacokinetics, metabolism, and drug-drug interaction of carfilzomib” (Drug Metab Dispos, 2013):
# How the values were obtained:
# [1] = molecular target: T1, CYP3A (Homo sapiens, UniProt P08684+P20815+P24462+Q9HB55); assay: Inhibition of CYP3A in human liver microsomes assessed as substrate metabolite formation using midazolam as substrate preincubated with microsomes for 30 mins prior to substrate addition measured after 5 mins by LC-MS/MS analysis; format: ADME; conditions: probe midazolam
# Outline: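 HLM (16-donor pool) were preincubated 30 min with carfilzomib 0.01–10 µM before addition of midazolam or testosterone at about Km. Metabolite formation was measured by LC-MS/MS after 5 min, in duplicate, relative to 0.5% acetonitrile controls.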
# [2] = molecular target: T2, Cytochrome P450 3A (Homo sapiens, UniProt P08684+P20815+Q9HB55+P24462); assay: Time-dependent inhibition of CYP3A in human liver microsomes assessed as testosterone 6-hydroxylation using testosterone as substrate by LC-MS/MS analysis in presence of NADPH; format: ADME
# Outline: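 Pooled HLM (16 donors) given carfilzomib 0.01–10 µM in duplicate at 37°C with a 30-min preincubation before probe substrate was added. Substrate was set near Km (testosterone Km 100 µM; midazolam Km 3.8 µM). Protein was 0.1 mg/mL, or 0.05 mg/mL with midazolam. Metabolite formation was read by LC-MS/MS after 5 min and expressed relative to 0.5% acetonitrile controls to give IC50.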
# [3] = AUC infinity in human patient with relapsed solid tumor at 20 mg/m'2, iv administered over 2 to 10 mins on days 1, 2, 8, 9, 15 and 16 of 28-day cycle measured on day 1 of cycle 1 by LC-MS/MS analysis; format: ADME, organism-based; parameters: route intravenous, time infinity; conditions: plasma
# Outline: (§1)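 Patients with relapsed solid tumors (n=3) received carfilzomib IV at 20 mg/m2. Plasma was sampled on Days 1 and 16 of Cycle 1 before dosing, at end of administration, and at 5, 15, 30 min and 1, 2, 4 h after. Samples underwent solid phase extraction and LC-MS/MS with d10-carfilzomib internal standard over 0.100–200 ng/mL. Parameters were derived noncompartmentally (constant IV infusion model) from actual elapsed time from infusion start.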
# [4] = AUC last in human patient with relapsed solid tumor at 20 mg/m'2, iv administered on days 1, 2, 8, 9, 15 and 16 of 28-day cycle over 2 to 10 mins measured on day 16 of cycle 1 by LC-MS/MS analysis; format: ADME, organism-based; parameters: route intravenous, time 0 - last; conditions: plasma; outline: as §1
# [5] = Cmax in human patient with relapsed solid tumor at 20 mg/m'2, iv administered on days 1, 2, 8, 9, 15 and 16 of 28-day cycle over 2 to 10 mins measured on day 16 of cycle 1 by LC-MS/MS analysis; format: ADME, organism-based; parameters: route intravenous; conditions: in vivo; outline: as §1
# [6] = molecular target: Cytochrome P450 2C9 (Homo sapiens, UniProt P11712); assay: Inhibition of CYP2C9 in human liver microsomes using diclofenac as substrate after 5 mins by LC-MS/MS analysis; format: ADME
# Outline: (§2)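 Pooled HLM from 16 donors were incubated at 37°C in duplicate with carfilzomib 0.01–10 µM and probe substrate at about its Km. Substrates were phenacetin, amodiaquine, diclofenac, S-mephenytoin, dextromethorphan, testosterone and midazolam. Protein was 0.1 mg/mL, or 0.05 mg/mL with midazolam. Reactions ran 5 min without preincubation, then were quenched with acetonitrile. Metabolites were measured by LC-MS/MS relative to 0.5% acetonitrile controls.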
# [7] = molecular target: Cytochrome P450 2C19 (Homo sapiens, UniProt P33261); assay: Inhibition of CYP2C19 in human liver microsomes using S-mephenytoin as substrate after 5 mins by LC-MS/MS analysis; format: ADME; outline: as §2
# [8] = molecular target: T3, Cytochrome P450 1A2 (Homo sapiens, UniProt P05177); assay: Drug metabolism in pooled human hepatocytes assessed as disapperance rate at 1 uM by LC-MS/MS analysis in presence of 30 uM CYP1A2 inhibitor furafylline; format: ADME, cell-based, Hepatocyte
# T3 sequence (P05177 whole entry): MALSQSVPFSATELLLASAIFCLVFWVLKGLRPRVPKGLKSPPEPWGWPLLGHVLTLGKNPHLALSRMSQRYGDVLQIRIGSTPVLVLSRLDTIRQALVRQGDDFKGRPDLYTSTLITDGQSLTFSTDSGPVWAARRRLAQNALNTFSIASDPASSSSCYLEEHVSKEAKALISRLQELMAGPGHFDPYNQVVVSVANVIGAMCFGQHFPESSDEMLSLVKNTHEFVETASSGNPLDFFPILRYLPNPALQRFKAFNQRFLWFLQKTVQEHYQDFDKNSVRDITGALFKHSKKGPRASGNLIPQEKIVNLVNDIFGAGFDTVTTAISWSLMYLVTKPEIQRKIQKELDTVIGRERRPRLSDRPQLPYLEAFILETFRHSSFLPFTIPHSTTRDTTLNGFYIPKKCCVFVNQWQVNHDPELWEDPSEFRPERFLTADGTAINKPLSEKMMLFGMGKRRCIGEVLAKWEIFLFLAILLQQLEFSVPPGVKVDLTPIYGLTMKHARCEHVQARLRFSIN
# Outline: (§3)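 Pooled human hepatocytes in suspension (~0.5 x 10^6 viable cells/mL) were incubated with 1 µM carfilzomib at 37°C under 5% CO2, with or without isoform-selective CYP chemical inhibitors. Reactions were quenched with acetonitrile at 0, 15, 30, 60 and 120 min. Carfilzomib was quantified by non-validated LC-MS/MS after protein precipitation.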
# [9] = Drug excretion in urine of iv dosed human patient with relapsed and refractory hematological malignancies assessed as morpholino-hPhe-Leu-Phe-Leu-diol metabolite formation administered on days 1, 2, 8, 9, 15 and 16 of 28-day cycle over 2 to 10 mins by LC-MS/MS analysis; format: ADME, organism-based; conditions: in vivo
# [10] = molecular target: T2, Cytochrome P450 3A; assay: Decrease in CYP3A activity in rifampin-treated human hepatocytes assessed as 6-betahydroxytestosterone formation using testosterone as substrate at 2.5 uM after 30 mins by LC-MS/MS analysis; format: ADME, cell-based, Hepatocyte; conditions: 0.5 h
# Outline: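 Hepatocytes induced 3 days with 20 µM rifampicin were exposed to fresh medium containing 2.5 µM carfilzomib for 30 min and washed once. They were then incubated with testosterone 200 µM, and 6β-hydroxytestosterone was measured by LC-MS/MS.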
# [11] = molecular target: T1, CYP3A; assay: Time-dependent inhibition of CYP3A in human liver microsomes assessed as midazolam 1'-hydroxylation using midazolam as substrate by LC-MS/MS analysis; format: ADME; conditions: probe midazolam (1'-hydroxylation)
# Outline: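 Pooled HLM (16 donors, mixed sex), 37°C, duplicate. IC50: carfilzomib 0.01–10 µM preincubated 30 min, then midazolam near Km (3.8 µM) at 0.05 mg/mL protein, 5 min, LC-MS/MS, relative to 0.5% acetonitrile control. KI/kinact: 0–8 µM preincubated 0–30 min with 1.25 mg/mL HLM plus NADPH-generating system, diluted 25-fold, midazolam 40 µM for 5 min.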
# [12] = tested on: Plasma; assay: Drug metabolism in plasma of human multiple myeloma patient assessed as morpholino-hPhe metabolite formation at 15 mg/m'2, iv administered as single dose measured within first 30 mins after end of drug infusion by LC-MS/MS analysis; format: ADME, organism-based; conditions: in vivo, 0.5 h
# Outline: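 Patients with multiple myeloma received a single 15 mg/m2 carfilzomib dose. Plasma was sampled pre-dose, at end of infusion, at 5, 15, 30 min and at 1, 1.5, 2, 4, 6, 24 h. Samples were protein-precipitated and analyzed by LC-MS/MS (metabolites 0.500–500 ng/mL) with deuterated internal standards.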
# [13] = molecular target: T2, Cytochrome P450 3A; assay: Drug metabolism in pooled human hepatocytes assessed as disapperance rate at 1 uM by LC-MS/MS analysis in presence of 10 uM CYP3A inhibitor ketoconazole; format: ADME, cell-based, Hepatocyte; outline: as §3
# Cytochrome P450 2C19, sequence (P33261 whole entry): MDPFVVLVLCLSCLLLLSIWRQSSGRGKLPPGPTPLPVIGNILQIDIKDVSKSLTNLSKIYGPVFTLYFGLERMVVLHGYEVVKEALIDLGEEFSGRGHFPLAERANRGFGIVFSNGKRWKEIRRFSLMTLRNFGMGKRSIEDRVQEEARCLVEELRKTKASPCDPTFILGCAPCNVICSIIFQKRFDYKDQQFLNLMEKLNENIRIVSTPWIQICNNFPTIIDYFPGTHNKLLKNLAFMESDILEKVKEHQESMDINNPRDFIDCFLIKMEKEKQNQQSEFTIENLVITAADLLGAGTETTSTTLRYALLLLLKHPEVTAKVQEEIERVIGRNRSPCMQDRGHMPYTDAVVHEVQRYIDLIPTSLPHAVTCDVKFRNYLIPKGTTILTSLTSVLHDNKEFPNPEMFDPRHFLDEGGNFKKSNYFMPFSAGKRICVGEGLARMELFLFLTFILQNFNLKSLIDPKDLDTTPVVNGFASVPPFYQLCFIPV
# Cytochrome P450 2C9, sequence (P11712 whole entry): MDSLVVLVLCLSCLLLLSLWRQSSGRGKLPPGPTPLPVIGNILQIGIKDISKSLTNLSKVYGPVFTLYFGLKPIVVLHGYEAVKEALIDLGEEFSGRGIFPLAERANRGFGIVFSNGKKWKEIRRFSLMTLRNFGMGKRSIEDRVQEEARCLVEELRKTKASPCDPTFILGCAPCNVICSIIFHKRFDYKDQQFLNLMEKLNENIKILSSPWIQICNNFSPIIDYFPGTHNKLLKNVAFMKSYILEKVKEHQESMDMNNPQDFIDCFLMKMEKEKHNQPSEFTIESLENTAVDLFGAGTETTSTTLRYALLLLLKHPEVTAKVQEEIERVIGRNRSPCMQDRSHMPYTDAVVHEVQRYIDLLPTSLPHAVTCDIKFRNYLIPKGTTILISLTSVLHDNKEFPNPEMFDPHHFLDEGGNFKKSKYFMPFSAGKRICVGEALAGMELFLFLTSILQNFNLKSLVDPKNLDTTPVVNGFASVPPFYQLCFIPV
compound,measurement,setting,value
CC(C)C[C@H](NC(=O)[C@H](CCc1ccccc1)NC(=O)CN1CCOCC1)C(=O)N[C@@H](Cc1ccccc1)C(=O)N[C@@H](CC(C)C)C(=O)[C@@]1(C)CO1 [CARFILZOMIB],IC50 at 5 min,[1],0.49 µM
same,inhibition (INH),[2],Active
same,AUC(0-inf),[3],238 ng·h/mL
same,AUC(0-t),[4],301 ng·h/mL
same,Cmax,[5],3710 ng/mL
same,IC50,[6],> 10 µM
same,IC50,[7],> 10 µM
same,Drug metabolism,[8],0.016 min⁻¹
same,Drug excretion,[9],metabolite_detected
same,inhibition (INH),[10],14%
same,Ki,[11],11 µM
same,kinact,[11],0.00167 s⁻¹
same,Drug metabolism,[12],metabolite_detected
same,Drug metabolism,[13],0.012 min⁻¹
